The results in this text go back to ChEMBL document CHEMBL5104216, “Fragment-Sized Thiazoles in Fragment-Based Drug Discovery Campaigns: Friend or Foe?” (ACS Med Chem Lett, 2022).

Series [1] relates to Mycobacterium tuberculosis. Put plainly: Inhibition of Mycobacterium tuberculosis MetAP1a assessed as residual activity at 625 uM using L-methionine 7-amido-4-methylcoumarin as fluorogenic substrate and measured by fluorescence based assay. Put shortly: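 Kinetic fluorescence assay in which the enzyme hydrolyses L-methionine 7-amido-4-methylcoumarin to fluorescent 7-amino-4-methylcoumarin. Compounds were tested at 500–625 μM, and activity was called at <50% residual activity. Spectral interference was checked by measuring absorbance at the excitation and emission wavelengths and compound autofluorescence.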

Series [2] deals with Replicase polyprotein 1ab (Severe acute respiratory syndrome coronavirus 2) (UniProt P0DTD1). Put plainly: Inhibition of recombinant SARS-CoV-2 3CLpro expressed in Escherichia coli NiCo21(DE3) assessed as residual activity at 500 uM using DABCYL-KTSAVLQSGFRKME-EDANS as substrate preincubated for 30 mins followed by substrate addition and measured by FRET assay relative to control. The gist of the method:
(§1)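 Kinetic fluorescence read-out of cleavage of a FRET substrate carrying a DABCYL–EDANS pair. Compounds were tested at 500–625 μM, and <50% residual activity was taken as the activity threshold. To exclude false positives, absorbance at the excitation and emission wavelengths and autofluorescence of the compounds were measured.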

The target of series [3] is UDP-N-acetylglucosamine 1-carboxyvinyltransferase (Escherichia coli K-12) (UniProt P0A749). Put plainly: Inhibition of recombinant Escherichia coli MurA assessed as residual activity at 500 uM using UDP-N-acetylglucosamine as substrate and measured by malachite green based colorimetric assay relative to control. Put shortly:
(§2)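 Screened at 500–625 μM with malachite green colorimetric read-out. Activity threshold was <50% residual activity.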

Series [4] has the same target. As to the kind of experiment: Inhibition of recombinant Escherichia coli MurA assessed as residual activity at 500 uM using UDP-N-acetylglucosamine as substrate preincubated for 30 mins followed by substrate addition and measured by malachite green based colorimetric assay relative to control. The gist of the method: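 E. coli MurA at 500–625 μM with 30 min preincubation before substrate addition. Malachite green colorimetric read-out. Activity threshold was <50% residual activity.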

A short description of series [5]: Redox activity of compound assessed as redox index at 100 uM in presence of 1 mM DTT measured by HRP-PR assay. The class given is physicochemical. Put shortly: (§3)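 H2O2 from redox cycling, with or without DTT, detected with horseradish peroxidase-phenol red (HRP-PR).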
Series [6] can be described thus: Redox activity of compound assessed as redox index at 100 uM in presence of 100 uM TCEP measured by H2DCFDA assay. The format is physicochemical. Put shortly: (§4)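 Reactive oxygen species, with or without the reducing agent TCEP, detected with the fluorescent probe H2DCFDA. Compound spectral interference (autofluorescence) checked under the assay conditions.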

The target of series [7] is D-alanine--D-alanine ligase B (Escherichia coli K-12) (UniProt P07862). Put plainly: Inhibition of recombinant Escherichia coli DdlB assessed as residual activity at 500 uM using D-alanine as substrate incubated for 20 mins and measured by malachite green based colorimetric assay relative to control. Put shortly:
as §2

A short description of series [8]: Redox activity of compound assessed as redox index at 10 uM measured by resazurin assay. The class given is physicochemical. The gist of the method:
(§5)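 Free radicals formed by redox cycling with DTT detected with resazurin by fluorimetric read-out. Spectral interference checked.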
A general note: Resazurin is reduced to fluorescent resorufin, in cell work by metabolically active cells.

A short description of series [9]: Redox activity of compound assessed as redox index at 100 uM measured by HRP-PR assay. The format is physicochemical. The gist of the method:
as §3

Series [10] is described as follows: Thiol reactivity of compound measured by TNB2- assay. The class given is physicochemical. Put shortly: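 Reactivity toward the thiol surrogate TNB2– in a nonproteinaceous setting without TCEP. Reversibility tested by adding TCEP and checking that absorbance was restored.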
In series [11] the target is Replicase polyprotein 1ab (Severe acute respiratory syndrome coronavirus 2) (UniProt P0DTD1). Put plainly: Inhibition of recombinant SARS-CoV-2 3CLpro expressed in Escherichia coli NiCo21(DE3) assessed as residual activity at 500 uM using DABCYL-KTSAVLQSGFRKME-EDANS as substrate preincubated for 30 mins in presence of 1mM DTT followed by substrate addition and measured by FRET assay relative to control. Put shortly:
as §1

Series [12] can be described thus: Aqueous stability of the compound at pH 7.4 measured after 60 mins by spectrophotometric analysis. The format is physicochemical. As to conditions: buffer, pH 7.4, 1 h. The gist of the method: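 Followed by spectrophotometry as changes in the compound absorption spectrum over time in 50 mM Tris-HCl pH 7.4, 0.5 mM EDTA, read after 60 min in 96-well microplate format. Compounds with low absorbance were not evaluated.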

The nature of series [13]: Redox activity of compound assessed as redox index at 100 uM measured by H2DCFDA assay. The class given is physicochemical. Put shortly: as §4
Series [14] deals with UDP-N-acetylglucosamine 1-carboxyvinyltransferase (Escherichia coli K-12) (UniProt P0A749). As to the kind of experiment: Inhibition of recombinant Escherichia coli MurA assessed as residual activity at 500 uM using UDP-N-acetylglucosamine as substrate preincubated for 30 mins in presence of 1 mM DTT followed by substrate addition and measured by malachite green based colorimetric assay relative to control.
Chain of UDP-N-acetylglucosamine 1-carboxyvinyltransferase (Escherichia coli K-12) (P0A749 whole entry): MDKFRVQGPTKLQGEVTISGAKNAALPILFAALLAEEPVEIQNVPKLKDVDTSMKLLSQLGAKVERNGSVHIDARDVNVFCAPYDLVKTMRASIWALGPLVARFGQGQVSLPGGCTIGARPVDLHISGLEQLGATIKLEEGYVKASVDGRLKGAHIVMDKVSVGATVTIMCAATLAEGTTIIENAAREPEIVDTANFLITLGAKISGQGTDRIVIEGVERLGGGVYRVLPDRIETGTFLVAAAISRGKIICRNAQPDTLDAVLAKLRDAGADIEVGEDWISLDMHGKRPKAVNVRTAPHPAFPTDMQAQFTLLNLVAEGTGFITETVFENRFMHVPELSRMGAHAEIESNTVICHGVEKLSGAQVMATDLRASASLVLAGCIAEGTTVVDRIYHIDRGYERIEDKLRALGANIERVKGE

The nature of series [15]: Redox activity of compound assessed as redox index at 1 uM measured by resazurin assay. The format is physicochemical. The gist of the method: as §5

As to `CCOC(=O)c1sc(Br)nc1C`, the Activity in series [1] is 115%; in series [2], 91.6%; in series [3], 19.5%; in series [4], 9.1%; in series [7] it was 93%; in [10], “Active”. Further, the Activity in series [11] turned out to be 85.8%; in series [14], 103%. Further, the Activity_index in [5] came out at 1; in series [6] it was 1.3; in series [8], 0.9; in [9], 1; in series [13], 1.3; in series [15], 0.9. Moreover, in series [12], the Stability result is on record as “Unstable”.

Consider `N#Cc1cnc(N)s1`, for which the Activity is 90.8% in series [1]; 1.1% in series [2]; 18.9% in series [3]; 6.1% in series [4]; 91% in [7]; “Active” in [10]. In addition, the results for the Activity in [11] and in [14] were 74.1% and 102%, respectively. Moreover, the Activity_index in [5] was found to be 1; in series [6] it was 0.8; in series [8], 1.2; in [9], 1; in [13], 1; in series [15], 0.9. Besides, the Stability entry in series [12] is “Stable”.

Regarding `COC(=O)CC(=O)Nc1ncc(C#N)s1`, the Activity in series [1] was 92.6%; in [2], -4.7%; in series [3] it was 29.7%; in series [4] it was 5.8%; in [7], 88%; in series [10] it was “Active”. Besides, the Activity was determined as 86.3% in series [11] and 112% in series [14]. The Activity_index was determined as 1 in series [5]; 1 in [6]; 1 in series [8]; 1 in [9]; 0.9 in series [13]; 0.9 in series [15]. Besides, the Stability result in series [12] is recorded as “Stable”.

Turning to `O=C(O)c1csc(Nc2cccc3ncccc23)n1`, the Activity in series [1] was 36.8%; in [2], 42.7%; in series [3], 1.4%; in series [4] it was 0%; in series [7], 82%; in series [10] it was “Active”. In addition, the results for the Activity in [11] and in [14] were 41.2% and 80.9%, respectively. Besides, the Activity_index came out at 1 in [5]; 1.6 in series [6]; 2.4 in [8]; 1 in [9]; 1.3 in series [13]; 1 in [15]. In series [12], the Stability entry is reported as “Stable”.

With `O=C(O)C(=O)Nc1ncc(Br)s1`, the Activity in series [1] was 28.9%; in series [2], 62.2%; in series [3] it was 11.3%; in series [4], 1.2%; in series [7], 94%; in series [10], “Active”. Besides, the Activity in series [11] is 82.8%; in series [14], 112%. The Activity_index in series [5] was 1; in [6] it was 1.2; in series [8], 0.9; in series [9] it was 1; in series [13], 1; in series [15] it was 0.9. For the same compound, the Stability result in series [12] was “Stable”.

Regarding `CCOC(=O)c1csc(N)n1`, the Activity in series [1] was 93.7%; in series [2], 18.9%; in series [3], 18.6%; in series [4], 9%; in [7], 89%; in series [10], “Active”. Besides, the Activity in [11] was found to be 76.3%; in [14], 105%. The Activity_index was 1 in series [5]; 0.7 in series [6]; 1 in series [8]; 0.8 in series [9]; 1.1 in series [13]; 0.9 in [15]. Also, the Stability result in series [12] was “Stable”.

With `Nc1ncc(Br)s1`, the Activity in series [1] is 156%; in [2], 42.5%; in [3], 21.1%; in series [4], 9%; in [7] it was 91%; in series [10], “Active”. Besides, the Activity in series [11] is 79.4%; in series [14] it was 100%. In addition, the Activity_index in [5] is reported as 1; in [6] it was 1.5; in series [8], 1.1; in series [9], 1; in [13], 1.6; in series [15] it was 0.9. Further, the Stability entry in series [12] is given as “Stable”.

With `N#Cc1cnc(Br)s1`, the Activity in series [1] was 128%; in [2] it was 101%; in series [3] it was 96%; in series [4], 94.3%; in series [7], 94%; in series [10] it was “Active”. Also, the Activity in series [11] worked out at 75.5%; in series [14], 100%. Besides, the Activity_index in series [5] was found to be 1; in series [6], 0.8; in [8] it was 1; in series [9], 1; in series [13], 1; in series [15] it was 0.9. For the same compound, the Stability result in series [12] is “Stable”.

With `Cc1cnc(N)s1`, the Activity in series [1] is 118%; in series [2], 88%; in series [3], 95.2%; in series [4], 85.2%; in series [7] it was 92%; in series [10], “Active”. The results for the Activity in [11] and in series [14] were 79.8% and 94.6%, respectively. Moreover, the Activity_index in series [5] is 1; in series [6] it was 1.3; in series [8], 0.9; in [9], 1; in [13], 1.3; in series [15] it was 1. Besides, the Stability result in series [12] is “Stable”.

On to `N#Cc1cnc(NC(=O)C(=O)O)s1`, for which the Activity was 150% in series [1]; 104% in series [2]; 112% in [3]; 90.6% in series [4]; 105% in [7]; “Active” in [10]. The values for the Activity in [11] and in [14] were 97.6% and 114%, respectively. The Activity_index in series [5] came out at 1; in [6] it was 0.7; in series [8] it was 0.9; in series [9], 1; in series [13], 0.9; in series [15] it was 0.9. Moreover, the Stability result in series [12] is listed as “Stable”.

In the case of `O=C(O)c1csc(-c2ccc(F)cc2)n1`, the Activity in series [1] was 141%; in series [2], 82.6%; in series [3], 58.7%; in series [4], 12.8%; in series [7], 94%; in [10], “Active”. Further, the Activity in series [11] turned out to be 88.1%; in series [14] it was 90%. Moreover, the Activity_index in [5] is given as 1; in series [6], 0.8; in series [8] it was 0.9; in series [9], 0.8; in [13], 1.1; in series [15], 0.9. For the same compound, the Stability result in series [12] was “Stable”.
